Results reported in ChEMBL document CHEMBL1772977, “Synthesis and biological evaluation of novel 4-benzylpiperazine ligands for sigma-1 receptor imaging” (Bioorg Med Chem, 2011).
pKi: −log10 of the molar value.

Experiments:
[1] = biological target: Sigma non-opioid intracellular receptor 1 (Rattus norvegicus, UniProt Q9R0C9); assay: Displacement of (+)-[3H]pentazocine from sigma 1 receptor in rat brain membranes by competitive binding assay; assay type: cell membranes
How it was run: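 Sigma-1 competition binding used rat brain membranes as receptor material with (+)-[3H]pentazocine as radioligand. Ki was derived by Cheng–Prusoff from at least three independent experiments, each in triplicate, and is reported as mean ± SD.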

[2] = Displacement of [3H]ditolylguanidine from sigma 2 receptor in rat liver membrane by competitive binding assay; assay type: cell membranes
How it was run: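 Sigma-2 competition binding used rat liver membranes with [3H]ditolylguanidine as radioligand. 10 µM dextrallorphan was present to mask sigma-1 sites. Ki was derived by Cheng–Prusoff from at least three independent experiments, each in triplicate, and is reported as mean ± SD.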

Chain of Sigma non-opioid intracellular receptor 1 (Q9R0C9 whole entry): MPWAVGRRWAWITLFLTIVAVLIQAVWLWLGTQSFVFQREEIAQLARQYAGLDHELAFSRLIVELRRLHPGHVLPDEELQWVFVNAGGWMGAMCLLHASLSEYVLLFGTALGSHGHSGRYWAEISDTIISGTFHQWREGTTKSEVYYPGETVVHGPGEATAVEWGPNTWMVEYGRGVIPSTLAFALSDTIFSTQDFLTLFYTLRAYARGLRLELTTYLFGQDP

Row | SMILES | pKi [1] | pKi [2]
1 | Fc1ccc(CN2CCN(Cc3ccc4c(c3)OCO4)CC2)cc1 | 9.07 | 7.28
2 | Brc1ccc(CN2CCN(Cc3ccc4c(c3)OCO4)CC2)cc1 | 9.11 | 7.39
3 | Ic1ccc(CN2CCN(Cc3ccc4c(c3)OCO4)CC2)cc1 | 9.10 | 7.21
